In ChEMBL document CHEMBL4038305, “Benzoxaborole Antimalarial Agents. Part 5. Lead Optimization of Novel Amide Pyrazinyloxy Benzoxaboroles and Identification of a Preclinical Candidate” (J Med Chem, 2017):

Key:
Lymphocyte [1] = assay: Genotoxicity in human lymphocytes at 0.5 to 355 ug/mL after 3 to 28 hrs in absence of rat liver S9 fraction by micronucleus assay; assay type: toxicity, cell-based
Lymphocyte [2] = assay: Genotoxicity in human lymphocytes at 0.5 to 355 ug/mL after 3 hrs in presence of rat liver S9 fraction by micronucleus assay; assay type: toxicity, cell-based; conditions: s9, 3 h
Rattus norvegicus = assay: Genotoxicity in rat assessed as micronuclei in polychromatic erythrocyte cells in bone marrow at 500 to 2000 mg/kg administered via oral gavage measured after 24 to 48 hrs post dose by micronucleus assay; assay type: toxicity, organism-based; conditions: in vivo
[3] = Cmax in Sprague-Dawley rat plasma at 5 mg/kg, po via gavage by HPLC/MS analysis; assay type: ADME, organism-based; design: dose 5 mg/kg, route oral
How it was run: (§1)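 Female CD-1 mice, male SD rats and beagle dogs received 5 mg/kg either iv or by oral gavage. Vehicle was PEG 300/propylene glycol/water (55/25/20, pH 6). Blood was sampled and drug measured by HPLC-MS/MS.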

[4] = Tmax in Sprague-Dawley rat plasma at 5 mg/kg, po via gavage by HPLC/MS analysis; assay type: ADME, organism-based
[5] = Clearance in Beagle dog at 5 mg/kg, iv by HPLC/MS analysis; assay type: ADME, organism-based, Canis lupus familiaris; conditions: in vivo; how it was run: as §1
Plasmodium falciparum [6] = assay: Antimalarial activity against Plasmodium falciparum HB3 infected in human erythrocytes assessed as reduction in [3H]-hypoxanthine incorporation preincubated for 24 hrs followed by [3H]-hypoxanthine addition measured after 24 hrs by scintillation counting method; assay type: functional, cell-based
Plasmodium falciparum [7] = assay: Antimalarial activity against Plasmodium falciparum FCB infected in human erythrocytes assessed as reduction in [3H]-hypoxanthine incorporation preincubated for 24 hrs followed by [3H]-hypoxanthine addition measured after 24 hrs by scintillation counting method; assay type: functional, cell-based
Plasmodium falciparum [8] = assay: Antimalarial activity against intraerythrocytic stage of Plasmodium falciparum assessed as time required for maximal killing effect at 30 times IC50 preincubated for 24 hrs followed by [3H]-hypoxanthine addition measured after 24 hrs by scintillation counting method; assay type: functional
How it was run: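 In vitro P. falciparum parasite reduction ratio assay run at 10×, 30× and 100× IC50. Derived parameters: lag phase (time to maximal killing), PRR (parasites killed per life cycle) and PCT99.9% (time to clear 99.9% of the initial parasite population).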

Salmonella typhimurium [9] = assay: Genotoxicity in Salmonella typhimurium TA98 assessed as number of revertants per plate at 15 ug/plate in absence of rat liver S9 fraction by Ames test (reference value: 14 +/- 6); assay type: toxicity; conditions: salmonella enterica subsp. enterica serovar typhimurium
Salmonella typhimurium [10] = assay: Genotoxicity in Salmonella typhimurium TA100 assessed as number of revertants per plate at 5000 ug/plate in presence of rat liver S9 fraction by Ames test (reference value: 141 +/- 1); assay type: toxicity; conditions: salmonella enterica subsp. enterica serovar typhimurium
Salmonella typhimurium [11] = assay: Genotoxicity in Salmonella typhimurium TA1535 assessed as number of revertants per plate at 15 ug/plate in absence of rat liver S9 fraction by Ames test (reference value: 10 +/- 3); assay type: toxicity; conditions: salmonella enterica subsp. enterica serovar typhimurium
Salmonella typhimurium [12] = assay: Genotoxicity in Salmonella typhimurium TA1535 assessed as number of revertants per plate at 1500 ug/plate in absence of rat liver S9 fraction by Ames test (reference value: 10 +/- 3); assay type: toxicity; conditions: salmonella enterica subsp. enterica serovar typhimurium
Salmonella typhimurium [13] = assay: Genotoxicity in Salmonella typhimurium TA1535 assessed as number of revertants per plate at 1.5 ug/plate in presence of rat liver S9 fraction by Ames test (reference value: 10); assay type: toxicity; conditions: salmonella enterica subsp. enterica serovar typhimurium
Salmonella typhimurium [14] = assay: Genotoxicity in Salmonella typhimurium TA1535 assessed as number of revertants per plate at 15 ug/plate in presence of rat liver S9 fraction by Ames test (reference value: 10); assay type: toxicity; conditions: salmonella enterica subsp. enterica serovar typhimurium
Salmonella typhimurium [15] = assay: Genotoxicity in Salmonella typhimurium TA1537 assessed as number of revertants per plate at 1.5 ug/plate in absence of rat liver S9 fraction by Ames test (reference value: 19 +/- 9); assay type: toxicity; conditions: salmonella enterica subsp. enterica serovar typhimurium
Salmonella typhimurium [16] = assay: Genotoxicity in Salmonella typhimurium TA1537 assessed as number of revertants per plate at 500 ug/plate in presence of rat liver S9 fraction by Ames test (reference value: 11 +/- 4); assay type: toxicity; conditions: salmonella enterica subsp. enterica serovar typhimurium
Escherichia coli [17] = assay: Genotoxicity in Escherichia coli WP2uvrA assessed as number of revertants per plate at 5 ug/plate in absence of rat liver S9 fraction by Ames test (reference value: 45 +/- 9); assay type: toxicity
Escherichia coli [18] = assay: Genotoxicity in Escherichia coli WP2uvrA assessed as number of revertants per plate at 15 ug/plate in absence of rat liver S9 fraction by Ames test (reference value: 45 +/- 9); assay type: toxicity
Escherichia coli [19] = assay: Genotoxicity in Escherichia coli WP2uvrA assessed as number of revertants per plate at 50 ug/plate in absence of rat liver S9 fraction by Ames test (reference value: 45 +/- 9); assay type: toxicity
Escherichia coli [20] = assay: Genotoxicity in Escherichia coli WP2uvrA assessed as number of revertants per plate at 50 ug/plate in presence of rat liver S9 fraction by Ames test (reference value: 42 +/- 6); assay type: toxicity
Escherichia coli [21] = assay: Genotoxicity in Escherichia coli WP2uvrA assessed as number of revertants per plate at 1500 ug/plate in presence of rat liver S9 fraction by Ames test (reference value: 42 +/- 6); assay type: toxicity
Lymphocyte [22] = assay: Genotoxicity in human lymphocytes assessed as replication index at 160 ug/mL after 3 hrs in presence of rat liver S9 fraction by micronucleus assay relative to control; assay type: toxicity, cell-based; conditions: s9, 3 h
How it was run: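 Human lymphocytes exposed for 3 h with or without rat liver S9, or 28 h without S9, with 1% DMSO as vehicle control. Replication index = (binucleated + 2 × multinucleated cells)/total cells. Cytotoxicity (%) = 100 − (RI treated/RI vehicle) × 100.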

Lymphocyte [23] = assay: Genotoxicity in human lymphocytes assessed as increase in frequency of micronucleated cells at 355.15 ug/mL after 3 hrs in absence of rat liver S9 fraction by micronucleus assay (reference value: 0.99%); assay type: toxicity, cell-based
Plasmodium berghei [24] = assay: Antimalarial activity against Plasmodium berghei infected in Swiss Webster mouse assessed as mouse survival rate at 0.3 mg/kg administered once daily via oral gavage for 4 consecutive days beginning 1 hr after infection measured on day 4 post infection relative to control; assay type: functional
How it was run: (§2)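 Mice given an intraperitoneal injection of P. berghei-infected erythrocytes taken from a previously infected animal. Oral dosing once daily for 4 consecutive days, starting 1 h after infection. Vehicle: polyethylene glycol 300/propylene glycol/water (weight ratio 55/25/20). Percent survival recorded daily from day 4 to day 20. Chloroquine 30 mg/kg and vehicle-only groups served as controls.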

Plasmodium berghei [25] = assay: Antimalarial activity against Plasmodium berghei infected in Swiss Webster mouse assessed as mouse survival rate at 0.3 mg/kg administered once daily via oral gavage for 4 consecutive days beginning 1 hr after infection measured on day 5 post infection relative to control; assay type: functional; how it was run: as §2
Plasmodium berghei [26] = assay: Antimalarial activity against Plasmodium berghei infected in Swiss Webster mouse assessed as mouse survival rate at 1 mg/kg administered once daily via oral gavage for 4 consecutive days beginning 1 hr after infection measured on day 7 post infection relative to control; assay type: functional; how it was run: as §2
Plasmodium berghei [27] = assay: Antimalarial activity against Plasmodium berghei infected in Swiss Webster mouse assessed as mouse survival rate at 0.3 mg/kg administered once daily via oral gavage for 4 consecutive days beginning 1 hr after infection measured on day 7 post infection relative to control; assay type: functional; how it was run: as §2
Plasmodium berghei [28] = assay: Antimalarial activity against Plasmodium berghei infected in Swiss Webster mouse assessed as mouse survival rate at 100 mg/kg administered once daily via oral gavage for 4 consecutive days beginning 1 hr after infection measured on day 19 post infection relative to control; assay type: functional; how it was run: as §2

Cc1c(Oc2cnc(C(=O)NCCO)cn2)ccc2c1B(O)OC2
Activity (Lymphocyte [1]): Non-Toxic
Activity (Lymphocyte [2]): Non-Toxic
Activity (Rattus norvegicus): Non-Toxic

Cc1c(Oc2cnc(C(=O)N3CC(C)(O)C3)cn2)ccc2c1B(O)OC2
Cmax [3]: 1700 ng/mL
Tmax [4]: 3.5 h
clearance [5]: 0.505 mL/min/kg
IC50 (Plasmodium falciparum [6]): 80 nM
IC50 (Plasmodium falciparum [7]): 66 nM
Time (Plasmodium falciparum [8]): 0 h
Activity (Salmonella typhimurium [9]): 15
Activity (Salmonella typhimurium [10]): 31
Activity (Salmonella typhimurium [11]): 13
Activity (Salmonella typhimurium [12]): 7
Activity (Salmonella typhimurium [13]): 9
Activity (Salmonella typhimurium [14]): 12
Activity (Salmonella typhimurium [15]): 15
Activity (Salmonella typhimurium [16]): 17
Activity (Escherichia coli [17]): 35
Activity (Escherichia coli [18]): 41
Activity (Escherichia coli [19]): 35
Activity (Escherichia coli [20]): 44
Activity (Escherichia coli [21]): 26
Activity (Lymphocyte [22]): 8%
Activity (Lymphocyte [23]): 0.85%

Cc1c(Oc2cnc(C(=O)NC(C)CO)cn2)ccc2c1B(O)OC2 (centres undefined)
survival at 0.3 mg/kg (Plasmodium berghei [24]): 100%
survival at 0.3 mg/kg (Plasmodium berghei [25]): 20%
survival at 1 mg/kg (Plasmodium berghei [26]): 20%
survival at 0.3 mg/kg (Plasmodium berghei [27]): 20%

Cc1c(Oc2cnc(C(=O)N3CC(O)(C(C)C)C3)cn2)ccc2c1B(O)OC2
survival at 100 mg/kg (Plasmodium berghei [28]): 80%
